Results reported in PubChem BioAssay.
Results filed as inconclusive are left out.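 Rule for the calls, unless noted: active = inhibition over a set limit, the all-compound mean plus 3 SD, in both replicate runs; inconclusive = over that limit in just one replicate run; inactive = at or under that limit in both runs.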

What was measured:
[1] = OD615 S. cerevisiae growth inhibition, permissive medium, pilot counter-assay, permissive growth control for S. cerevisiae lifespan shortening project (AID 705;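 active = growth inhibition above 25% in both replicates, a cutoff set 3 SD above the mean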); conditions: OD615, 24 h, at 10 µM, stronger effect = higher value
Method in brief: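 System: engineered DeaD yeast; Medium: permissive raffinose/galactose medium; Compound dosing: 10 µM single dose, 0.25% DMSO; Incubation: 4 h cell pre-growth, 24 h exposure at 30 °C; Technique: OD at 615 nm; Evaluation: growth inhibition from lowered OD615 after 24 h.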

[2] = Restrictive medium S. cerevisiae growth inhibition, OD615, pilot screen of yeast lifespan reduction project, restrictive growth control (AID 706;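 active = growth inhibition above a set limit, 3 SD over mean compound inhibition, in both replicates, cut at about 43% in these data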;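 note: modified DeaD lifespan yeast strain shifted to restrictive glucose medium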); conditions: OD615, 48 h, at 10 µM, stronger effect = higher value
Method in brief: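 Material: modified S. cerevisiae; buffer or medium: CSMM-D glucose medium; doses: one concentration, 10 µM final, 0.25% DMSO; incubation: 48 h compound exposure at 30 °C; detection: optical density at 615 nm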

[3] = viability gain of MRP-1-high H69AR cells under doxorubicin, pilot screen, MRP-1 activator project, CellTiter-Glo, duplicate (AID 807;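 active = viability increase at or above a cutoff of the median across tested compounds plus 3 SD, cut at about 8.5% in these data, passing the limit was not always enough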;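 note: compound pretreatment 18-22 h then 72 h combined with doxorubicin; 0% = doxorubicin alone and 100% = vehicle without doxorubicin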); conditions: H69AR viability with doxorubicin, CellTiter-Glo luminescence; at 10 µM; stronger effect = higher value
[4] = growth suppression of beta-catenin knockout HCT116, pilot screen, human colon tumor cells (AID 823;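 active = cell viability at or below a set limit in both duplicate runs, the limit being the all-compound median minus 4 SD, cut at about 23% in these data, passing the limit was not always enough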;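 note: 0% = wells killed by 20 µM Hyamine and 100% = untreated DMSO cell wells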); conditions: CellTiter-Glo, 60 h, at 10 µM, stronger effect = lower value
[5] = growth suppression of PTEN-deleted HCT116, pilot screen, cell-based, HCT116 clonal line, CellTiter-Glo (AID 824;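 active = viability at or below 27.92% in each of two runs, the all-compound median minus 4 SD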;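 note: 0% = 20 µM Hyamine control and 100% = vehicle cell control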); conditions: 60 h, at 10 µM, stronger effect = lower value
[6] = inhibitors of the yeast RAM network, pilot screen, dse1pr::URA3 reporter, 5-FOA selection (AID 869);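 note: 0% = DMSO wells with no growth and 100% = 10 µM 1-NA-PP1 with full growth; RAM network block rescues cells from 5-FOA so hits raise OD615 growth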; conditions: S. cerevisiae dse1pr::URA3 5-FOA growth, OD615, 2 d; at 10 µM; stronger effect = higher value; strain carries analog-sensitive mutant Cbk1 kinase
[7] = RAM signaling pathway blockade in yeast – S. cerevisiae, Pdr1DBD-CYC8 efflux-inhibited sensitized strain, primary screen (AID 1298;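 active = RAM network inhibition above 8.4% in each of two replicates, 3 SD over the compound average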;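 note: 0% = DMSO untreated cells without growth and 100% = 10 µM 1-NA-PP1 full growth; higher means more yeast growth rescued from 5-FOA killing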); conditions: S. cerevisiae cbk1-as DSE1-URA3 strain, 5-FOA growth OD615, 2 d; at 50 µM; stronger effect = higher value

COc1ccc(S(=O)(=O)N2CCC(C(N)=O)CC2)cc1
inactive: growth inhibition [1] 6.47% | growth inhibition [2] -3.14% | viability increase [3] 0.89% | viability [4] 106% | viability [5] 102% | inhibition [6] 3.44% | RAM network inhibition [7] 4.25%

COCCN1C(=O)c2oc3ccccc3c(=O)c2C1c1ccc(O)c(OC)c1 (stereo not drawn)
inactive: growth inhibition [1] -9.35% | growth inhibition [2] -0.41% | viability increase [3] -3.27% | viability [4] 97.5% | viability [5] 93.2% | inhibition [6] 0.49% | RAM network inhibition [7] 8.37%

Cc1oc2cc(O)ccc2c(=O)c1Oc1ccccc1Br
inactive: growth inhibition [1] -15.9% | growth inhibition [2] -12.2% | viability increase [3] -3.45% | viability [4] 94% | viability [5] 84.4% | inhibition [6] 1.68% | RAM network inhibition [7] 2.42%

CC(C)N(C(=O)CSc1nc2c([nH]1)c(=O)n(C)c(=O)n2C)c1ccccc1
inactive: growth inhibition [1] -4.33% | growth inhibition [2] -12.7% | viability increase [3] 1.94% | viability [4] 106% | viability [5] 102% | inhibition [6] 1.22% | RAM network inhibition [7] 6.3%

O=C(c1cnn(-c2ccccc2)c1-n1cccc1)N1CCN(C2CCCCC2)CC1
inactive: growth inhibition [1] -1.61% | growth inhibition [2] 5.93% | viability increase [3] -3.1% | viability [4] 94% | viability [5] 93.4% | inhibition [6] 1.35% | RAM network inhibition [7] 2.87%

CC(C)C(NC(=O)CN1C(=O)c2ccccc2S1(=O)=O)C(C)C
inactive: growth inhibition [1] -10% | growth inhibition [2] -13% | viability increase [3] -2.05% | viability [4] 98.8% | viability [5] 94.3% | inhibition [6] 1.4% | RAM network inhibition [7] -1.56%

O=C(CN1C(=O)CCC1=O)Nc1nc2c(F)cc(F)cc2s1
inactive: growth inhibition [1] -23% | growth inhibition [2] -18.8% | viability increase [3] -0.91% | viability [4] 99.4% | viability [5] 92.5% | inhibition [6] 1.6% | RAM network inhibition [7] 1.49%

CC(=O)Nc1ccc(S(=O)(=O)Nc2nc3ccccc3nc2Sc2nncn2C)cc1
inactive: growth inhibition [1] 1.94% | growth inhibition [2] 11.7% | viability increase [3] -2.89% | viability [4] 98.1% | viability [5] 98.1% | inhibition [6] 1.86% | RAM network inhibition [7] 2.12%

Cc1c(NC(=O)c2ccc3c(c2)OCO3)cccc1-c1nc2ncccc2o1
inactive: growth inhibition [1] -9.32% | growth inhibition [2] -13.2% | viability increase [3] -1.14% | viability [4] 102% | viability [5] 95.3% | inhibition [6] 2.48% | RAM network inhibition [7] 3.92%

COc1ccc(S(=O)(=O)Cc2ccc(C(=O)NC3CC3)o2)cc1
inactive: growth inhibition [1] 1.37% | growth inhibition [2] -4.7% | viability increase [3] -3.02% | viability [4] 75.5% | viability [5] 87.9% | inhibition [6] 0.85% | RAM network inhibition [7] 2.57%

O=C(/C=N/O)Nc1ccccc1C(=O)O
inactive: growth inhibition [1] -14.8% | growth inhibition [2] -16.7% | viability increase [3] -2.95% | viability [4] 97.1% | viability [5] 98.5% | inhibition [6] 2.12% | RAM network inhibition [7] 4.14%

O=C(CSc1nc2c(c(=O)n1-c1ccc(Cl)cc1)SCC2)Nc1nccs1
inactive: growth inhibition [1] -2.95% | growth inhibition [2] -4.84% | viability increase [3] -2.93% | viability [4] 82.5% | viability [5] 78.4% | inhibition [6] 3.08% | RAM network inhibition [7] 5.03%

COc1cc(C2C(C(=O)c3ccco3)=C(O)C(=O)N2Cc2cccnc2)cc(OC)c1OC (stereo not drawn)
inactive: growth inhibition [1] 2.67% | growth inhibition [2] -4.03% | viability increase [3] -3.86% | viability [4] 102% | viability [5] 96.8% | inhibition [6] 1.64% | RAM network inhibition [7] 4.97%

CCOC(=O)C1CCN(C(c2cccc(OC)c2)c2sc3nc(C)nn3c2O)CC1 (stereo not drawn)
inactive: growth inhibition [1] -2.67% | growth inhibition [2] -6.39% | viability increase [3] -1.96% | viability [4] 94.2% | viability [5] 95.9% | inhibition [6] 0.11% | RAM network inhibition [7] -0.51%

CCOc1ccc(-c2nnc(-c3ccco3)o2)cc1
inactive: growth inhibition [1] -1.61% | growth inhibition [2] 5.67% | viability increase [3] 1.72% | viability [4] 94.5% | viability [5] 101% | inhibition [6] 0.695% | RAM network inhibition [7] 2.38%

OCc1cn(-c2ccccc2)nc1-c1ccc(-c2nn(-c3ccccc3)cc2CO)cc1
inactive: growth inhibition [1] 3.83% | growth inhibition [2] -4.29% | viability increase [3] -4.72% | viability [4] 102% | viability [5] 95.1% | inhibition [6] 1.8% | RAM network inhibition [7] 5.84%

CCOC(=O)C1CCN(S(=O)(=O)c2cc(Br)cc3c2N(C(C)=O)C(C)C3)CC1 (stereo not drawn)
inactive: growth inhibition [1] -11.1% | growth inhibition [2] -29% | viability increase [3] 0.29% | viability [4] 93.4% | viability [5] 93.2% | inhibition [6] 1.19% | RAM network inhibition [7] 11.2%

O=C(c1cc2ccccn2n1)N1CCN(Cc2ccccc2)CC1
inactive: growth inhibition [1] 1.21% | growth inhibition [2] 7.58% | viability increase [3] -0.74% | viability [4] 104% | viability [5] 87.7% | inhibition [6] 0.99% | RAM network inhibition [7] 2.76%

COc1ccccc1CNC(=O)c1cnc2ccccn2c1=O
inactive: growth inhibition [1] -6.47% | growth inhibition [2] 8.2% | viability increase [3] -0.15% | viability [4] 97.8% | viability [5] 90.5% | inhibition [6] 0.36% | RAM network inhibition [7] 2.45%

O=C(NCC1COc2ccccc2O1)C1CCCN(S(=O)(=O)c2cccc3cccnc23)C1 (stereo not drawn)
inactive: growth inhibition [1] -2.58% | growth inhibition [2] -19.5% | viability increase [3] 0.43% | viability [4] 71.8% | viability [5] 72.9% | inhibition [6] 2.7% | RAM network inhibition [7] 3.24%

Fc1cccc(-c2cc3nc4c(c(N5CCC6(CC5)OCCO6)n3n2)CCCC4)c1
inactive: growth inhibition [1] 3.03% | growth inhibition [2] -2.67% | viability increase [3] -3.94% | viability [4] 70.6% | viability [5] 61.5% | inhibition [6] 1.19% | RAM network inhibition [7] -0.47%

COC(=O)c1c(C)nn(-c2ccccc2)c1N
inactive: growth inhibition [1] -12.5% | growth inhibition [2] -19.5% | viability increase [3] -1.39% | viability [4] 108% | viability [5] 98.5% | inhibition [6] 1.2% | RAM network inhibition [7] -0.37%

Cn1c(=O)c2c(nc(CN3CCN(CCO)CC3)n2Cc2ccccc2Cl)n(C)c1=O
inactive: growth inhibition [1] 4.8% | growth inhibition [2] -2.67% | viability increase [3] -3.91% | viability [4] 98.2% | viability [5] 96.2% | inhibition [6] 0.875% | RAM network inhibition [7] 4.94%

O=c1nc2n(c3sc4c(c13)CCC4)Cc1ccccc1-2
inactive: growth inhibition [1] -15.5% | growth inhibition [2] -9.3% | viability increase [3] -2.14% | viability [4] 94.2% | viability [5] 100% | inhibition [6] 1.48% | RAM network inhibition [7] 1.43%
